Experimental findings from ChEMBL document CHEMBL3612066, “Design, Synthesis, and Biological Evaluation of Pyrazolo[1,5-a]pyridine-3-carboxamides as Novel Antitubercular Agents” (ACS Med Chem Lett, 2015) are described below.

The structures appear in SMILES notation. ≈ marks a conversion by molar mass, not a printed value. Where only a bound is given, the exact number is not on record here.

Holding throughout (type): functional
Experiment [1] deals with Mycobacterium tuberculosis. The experiment in a line: Antitubercular activity against multidrug-resistant Mycobacterium tuberculosis UAlP163 after 7 days by autoluminescent assay. The conditions noted are these: UAlP163, 168 h. In a few lines:
(§1)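 Autoluminescent assay against MDR clinical isolates (3495, P71, 9804, 4768, P163). Bacterial growth was read as bioluminescence intensity with no added substrate. MIC values are means of two independent experiments.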

For experiment [2], the system named is Mycobacterium tuberculosis. The experiment in a line: Antitubercular activity against multidrug-resistant Mycobacterium tuberculosis UAlP7 after 7 days by autoluminescent assay. The conditions noted are these: UAlP7, 168 h. A digest of the protocol:
as §1

Experiment [3] deals with Mycobacterium tuberculosis. In words: Antitubercular activity against multidrug-resistant Mycobacterium tuberculosis UAl3495 after 7 days by autoluminescent assay. The conditions noted are these: UAl3495, 168 h. In a few lines:
as §1

Experiment [4] has as its system Mycobacterium tuberculosis. In words: Antitubercular activity against multidrug-resistant Mycobacterium tuberculosis UAl4768 after 7 days by autoluminescent assay. Particulars: UAl4768, 168 h. A digest of the protocol: as §1
Experiment [5] concerns Mycobacterium tuberculosis. In words: Antitubercular activity against multidrug-resistant Mycobacterium tuberculosis UAl9804 after 7 days by autoluminescent assay. The conditions noted are these: UAl9804, 168 h. A digest of the protocol:
as §1

Regarding `Cc1ccn2nc(C)c(C(=O)NCc3ccc(N4CCC(c5ccc(OC(F)(F)F)cc5)CC4)cc3)c2c1`, the minimum inhibitory concentration (MIC) (usually the least concentration at which growth counts as inhibited) in experiment [1] was less than 0.383 µM; in experiment [2], less than 0.383 µM; in experiment [3], 1.91 µM (≈ 1 µg/mL); in experiment [4], less than 0.383 µM; in experiment [5], less than 0.383 µM.
Consider `COc1ccn2nc(C)c(C(=O)NCc3ccc(N4CCC(c5ccc(OC(F)(F)F)cc5)CC4)cc3)c2c1`, for which the MIC in experiment [1] was 0.0111 µM (≈ 0.00598 µg/mL); in experiment [2], 0.0111 µM (≈ 0.00598 µg/mL); in experiment [3], 0.0223 µM (≈ 0.012 µg/mL); in experiment [4] it was 0.0111 µM (≈ 0.00598 µg/mL); in experiment [5] it was less than 0.0111 µM.
With `Cc1nn2ccc(Cl)cc2c1C(=O)NCc1ccc(N2CCC(c3ccc(OC(F)(F)F)cc3)CC2)cc1`, the minimum inhibitory concentration (MIC) in experiment [1], in experiment [2], in experiment [4] and in experiment [5] was less than 0.184 µM each time.
With `CCc1nn2ccc(Cl)cc2c1C(=O)NCc1ccc(N2CCC(c3ccc(OC(F)(F)F)cc3)CC2)cc1`, the MIC in experiment [1] is less than 0.0359 µM; in experiment [2], 0.0718 µM (≈ 0.04 µg/mL); in experiment [4], 0.0359 µM (≈ 0.02 µg/mL); in experiment [5], less than 0.0359 µM.
